Test results published in ChEMBL document CHEMBL1212759, “Antifungal activity of colistin against mucorales species in vitro and in a murine model of Rhizopus oryzae pulmonary infection” (Antimicrob Agents Chemother, 2010).
Active and inactive are the calls of the source. No cut-off for these calls is given here.

Experiments:
Assay type in all cases: functional, organism-based
Rhizopus arrhizus [1] = assay: Fungicidal activity against Rhizopus oryzae 5799 at 2 ug/ml after 6 hrs by DiBAC staining
In short: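 Spores were grown to mycelia in RPMI 1640 plus 0.15% Junlon, shaken 18 h at 37°C. Mycelia were pelleted and exposed 6 h at 37°C with shaking to colistin (two levels), amphotericin B 2 μg/ml, or drug-free medium. They were washed in MOPS pH 7, stained with DiBAC 2 μg/ml for 1 h in the dark at ambient temperature, and imaged by fluorescence microscopy with an FITC filter.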

Rhizopus arrhizus [2] = assay: Antifungal activity against Rhizopus oryzae infected in BALB/c mouse pulmonary mucormycosis model assessed as decrease in fungal burden at 80 mg/kg/day, ip by RT-qPCR analysis
In short: (§1)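 Female BALB/c mice (18–22 g) were immunosuppressed with cyclophosphamide 75 mg/kg i.p. and cortisone acetate 300 mg/kg s.c., then infected intranasally with ~3,500 R. oryzae spores. Colistimethate 40 mg/kg i.p. was given every 12 h for 5 days, starting 3 h post-infection; controls got saline. Groups of 10, run three times. Mortality was followed twice daily for 10 days; lung fungal burden by qPCR of rRNA gene, duplicate.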

Rhizopus arrhizus [3] = assay: Antimicrobial activity against Rhizopus oryzae infected in BALB/c mouse pulmonary mucormycosis model assessed as increase in survival rate at 5 mg/kg/day, itn after 10 days
In short: (§2)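 Female BALB/c mice were immunosuppressed with cyclophosphamide and cortisone acetate and infected intranasally with ~3,500 R. oryzae spores. As prophylaxis, intranasal colistimethate 2.5 mg/kg was given every 12 h for 5 days, starting 1 day before infection; on infection day it was given 3 h after spores. Groups of 10, run three times. Survival was followed over 10 days; lung burden by rRNA-gene qPCR.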

Rhizopus arrhizus [4] = assay: Antifungal activity against Rhizopus oryzae infected in BALB/c mouse pulmonary mucormycosis model assessed as decrease in fungal burden at 5 mg/kg/day, itn by RT-qPCR analysis; in short: as §2
Rhizopus arrhizus [5] = assay: Antimicrobial activity against Rhizopus oryzae infected in BALB/c mouse pulmonary mucormycosis model assessed as effect on fungus-induced mortality rate at 80 mg/kg/day, ip after 10 days; in short: as §1

Compound | Activity (Rhizopus arrhizus [1]) | inhibition (Rhizopus arrhizus [2]) | survival (Rhizopus arrhizus [3]) [%] | inhibition (Rhizopus arrhizus [4]) | Activity (Rhizopus arrhizus [5])
C[C@@H]1[C@H](O)[C@@H](C)/C=C/C=C/C=C/C=C/C=C/C=C/C=C/[C@H](O[C@@H]2O[C@H](C)[C@@H](O)[C@H](N)[C@@H]2O)C[C@@H]2O[C@](O)(C[C@@H](O)C[C@@H](O)[C@H](O)CC[C@@H](O)C[C@@H](O)CC(=O)O[C@H]1C)C[C@H](O)[C@H]2C(=O)O | Active | – | – | – | –
COLISTIMETHATE | – | inactive | 61 | Active | inactive
